Laboratory results reported in paper PMC9263996 (iScience, 2022).
“Also recorded” adds a separate entry of the source.

Legend:
MaltOBP24 [1] = target: T1, MaltOBP24 (Monochamus alternatus, UniProt A0A1I9HZN3); experiment: Competitive fluorescence-binding assay with 1-NPN probe, recombinant MaltOBP24; conditions: MaltOBP24 Ki (dissociation constant), 1-NPN competition, mean ± SEM
T1 sequence (A0A1I9HZN3 1-169): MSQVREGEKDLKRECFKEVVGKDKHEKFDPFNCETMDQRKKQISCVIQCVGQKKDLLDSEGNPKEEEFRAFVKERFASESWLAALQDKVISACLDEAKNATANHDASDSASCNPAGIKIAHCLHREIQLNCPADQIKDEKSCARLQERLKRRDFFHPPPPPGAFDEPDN

DhelOBP10 [2] = target: T2, DhelOBP10 (Dastarcus helophoroides, UniProt A0A1I9HZP4); experiment: Competitive fluorescence-binding assay with 1-NPN probe, recombinant DhelOBP10; conditions: for Ki: DhelOBP10 Ki (dissociation constant), 1-NPN competition, mean ± SEM
T2 sequence (A0A1I9HZP4 20-220): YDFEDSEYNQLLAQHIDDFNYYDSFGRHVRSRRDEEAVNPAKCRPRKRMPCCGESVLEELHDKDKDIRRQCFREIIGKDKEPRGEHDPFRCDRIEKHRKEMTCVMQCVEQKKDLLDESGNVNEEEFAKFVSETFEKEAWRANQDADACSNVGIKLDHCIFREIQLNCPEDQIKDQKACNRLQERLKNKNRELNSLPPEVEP
Outline: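 Recombinant signal-peptide-free DhelOBP10 from E. coli (pET-32b; 1 mM IPTG induction, 12 h at 16°C), dialysed into Tris pH 7.4 or 5.0. […] Ligands (1 mM methanol stock) were added to 0–20 μM; Ki = IC50/(1+[1-NPN]/K1-NPN). Mean ± SEM.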

MaltOBP24 [3] = experiment: Fluorescence-quenching spectra assay, MaltOBP24; type: binding, Monochamus alternatus; conditions: for quenching mechanism of the interaction with MaltOBP24: change of Ksv with temperature 289–298 K, neutral pH
DhelOBP10 [4] = target: T2, DhelOBP10; experiment: Fluorescence-quenching spectra assay, DhelOBP10; type: binding; conditions: for ΔS (entropy change): DhelOBP10, pH 7.4; for ΔH (enthalpy change): DhelOBP10, pH 7.4, 289 and 298 K; for Kd: Ka (apparent association constant); for quenching mechanism of the interaction with DhelOBP10: change of Ksv with temperature 289–298 K, neutral pH; for main acting force between ligand and DhelOBP10: from signs of ΔH and ΔS
Outline: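 Intrinsic fluorescence of 2 μM recombinant DhelOBP10 in 30 mM Tris-HCl (pH 7.4 or 5.0): excitation 289 nm, slits 15/10 nm, scan 300–500 nm. Ligand aliquots came from 1 mM stock, at 289 and 298 K. Ksv and Kq were taken from Stern–Volmer fits, Ka and n from double-log plots, and ΔG, ΔH, ΔS from thermodynamic equations to assign binding force.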

M. alternatus adults = experiment: Y-tube olfactometer binary choice assay, M. alternatus adults; type: in vivo, Monochamus alternatus; conditions: for behavioral response of M. alternatus adults in Y-tube: untreated adults, in words
Outline: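 Field-collected adults kept singly at 25°C on fresh pine twigs. RNAi: 1 μg dsMaltOBP24 or dsGFP injected into the frons of 4-day-old adults under CO₂ narcosis, with non-injected controls, and tested 4 days later. Y-tube with 40 cm stem, 30 cm arms at 60°, airflow 300 mL/min. Odour was 10 µL of 100-fold paraffin-oil dilution versus paraffin oil. Insects had 5 min; ≥30 per sex, each tested once; Chi-square.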

D. helophoroides adults = experiment: Y-tube olfactometer binary choice assay, D. helophoroides adults; type: in vivo, Dastarcus helophoroides; conditions: for attraction to D. helophoroides after silencing DhelOBP10: RNAi, compared with non-injected and dsGFP controls; for behavioral response of D. helophoroides adults in Y-tube: untreated adults, in words
Outline: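 Adults reared at 25°C on an artificial diet. RNAi: 4-day-old adults given 300 ng dsDhelOBP10 or dsGFP into the frons, with non-injected controls, and tested 4 days later. Y-tube with 15 cm stem, 12 cm arms at 75°, airflow 300 mL/min per arm. Odour was 10 µL of 100-fold paraffin-oil dilution on filter paper versus paraffin oil. Insects had 5 min; arms swapped; ≥60 insects (30 per sex), each tested once; Chi-square.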

SaveOBP3 = conditions: fluorescence-binding assays; ref Vandermoten et al., 2011; cited from earlier work
EbalOBP3 = conditions: fluorescence-binding assays; ref Vandermoten et al., 2011; cited from earlier work

| Ki (MaltOBP24 [1]; pH5.0) [µM] | Ki (MaltOBP24 [1]; pH7.4) [µM] | Ki (DhelOBP10 [2]; pH5.0) [µM] | Ki (DhelOBP10 [2]; pH7.4) [µM] | ΔS (entropy change) (DhelOBP10 [4]) | Kq (bimolecular quenching constant) (DhelOBP10 [4]; DhelOBP10, pH 7.4, 289 K) [M⁻¹ s⁻¹] | Ksv (quenching constant) (DhelOBP10 [4]; DhelOBP10, pH 7.4, 289 K) | n (number of binding sites) (DhelOBP10 [4]; DhelOBP10, pH 7.4, 289 K) | ΔG (free energy change) (DhelOBP10 [4]; DhelOBP10, pH 7.4, 289 K) | Kq (bimolecular quenching constant) (DhelOBP10 [4]; DhelOBP10, pH 7.4, 298 K) [M⁻¹ s⁻¹] | Ksv (quenching constant) (DhelOBP10 [4]; DhelOBP10, pH 7.4, 298 K) | n (number of binding sites) (DhelOBP10 [4]; DhelOBP10, pH 7.4, 298 K) | ΔG (free energy change) (DhelOBP10 [4]; DhelOBP10, pH 7.4, 298 K) | quenching mechanism of the interaction with DhelOBP10 (DhelOBP10 [4]) | Molecule | quenching mechanism of the interaction with MaltOBP24 (MaltOBP24 [3]) | behavioral response of M. alternatus adults in Y-tube (M. alternatus adults) | behavioral response of D. helophoroides adults in Y-tube (D. helophoroides adults) | other results |
| --- | --- | --- | --- | --- | --- | --- | --- | --- | --- | --- | --- | --- | --- | --- | --- | --- | --- | --- |
| 23.5 ± 2.33 | 3.31 ± 0.68 | 13.9 ± 2.91 | 14.5 ± 2.61 | 42.1 J/(mol·K) | 3.524e+11 | 3,524 ± 122.4 L·mol^−1 | 0.9999 ± 0.0605 | −19,760.09 J·mol^−1 | 2.97e+11 | 2,970 ± 15.32 L·mol^−1 | 0.9088 ± 0.0218 | −17,960.72 J·mol^−1 | static quenching | CC1=CCC2C(C1)C2(C)C (centres unmarked) [3-carene] | static quenching | did not affect their behavior | significant preference | Ka (apparent association constant) (MaltOBP24 [3]; MaltOBP24, pH 7.4, 289 K): 9,394,307.39 L·mol^−1; Kq (bimolecular quenching constant) (MaltOBP24 [3]; MaltOBP24, pH 7.4, 289 K): 2.4156e+12 M⁻¹ s⁻¹; Ksv (quenching constant) (MaltOBP24 [3]; MaltOBP24, pH 7.4, 289 K): 24,156 ± 442.5 L·mol^−1; Ka (apparent association constant) (MaltOBP24 [3]; MaltOBP24, pH 7.4, 298 K): 3,347,243.70 L·mol^−1; Kq (bimolecular quenching constant) (MaltOBP24 [3]; MaltOBP24, pH 7.4, 298 K): 1.8949e+12 M⁻¹ s⁻¹; Ksv (quenching constant) (MaltOBP24 [3]; MaltOBP24, pH 7.4, 298 K): 18,949 ± 876.5 L·mol^−1; ΔH (enthalpy change) (DhelOBP10 [4]): −7,595.91 J·mol^−1; Kd (DhelOBP10 [4]; DhelOBP10, pH 7.4, 289 K): 268 µM; Kd (DhelOBP10 [4]; DhelOBP10, pH 7.4, 298 K): 711 µM; main acting force between ligand and DhelOBP10 (DhelOBP10 [4]): electrostatic force; attraction to D. helophoroides after silencing DhelOBP10 (D. helophoroides adults): significantly lower attraction index |
| – | – | – | – | 0.01694 kcal/mol | 3.742e+11 | 3,742 ± 92.59 L·mol^−1 | 0.9404 ± 0.0271 | −18,347.45 J·mol^−1 | 2.913e+11 | 2,913 ± 190.8 L·mol^−1 | 0.9471 ± 0.0676 | −18,846.32 J·mol^−1 | static quenching | (+)-fenchone | static quenching | significantly attracted; also recorded: could attract adults | significantly attracted; also recorded: significant preference | Ka (apparent association constant) (MaltOBP24 [3]; MaltOBP24, pH 7.4, 289 K): 3,312,799.36 L·mol^−1; Kq (bimolecular quenching constant) (MaltOBP24 [3]; MaltOBP24, pH 7.4, 289 K): 2.4531e+12 M⁻¹ s⁻¹; Ksv (quenching constant) (MaltOBP24 [3]; MaltOBP24, pH 7.4, 289 K): 24,531 ± 303.9 L·mol^−1; Ka (apparent association constant) (MaltOBP24 [3]; MaltOBP24, pH 7.4, 298 K): 2,154,595.09 L·mol^−1; Kq (bimolecular quenching constant) (MaltOBP24 [3]; MaltOBP24, pH 7.4, 298 K): 1.4813e+12 M⁻¹ s⁻¹; Ksv (quenching constant) (MaltOBP24 [3]; MaltOBP24, pH 7.4, 298 K): 14,813 ± 141.8 L·mol^−1; Ka (apparent association constant) (DhelOBP10 [4]; DhelOBP10, pH 7.4, 289 K): 2,071.51 L·mol^−1; Ka (apparent association constant) (DhelOBP10 [4]; DhelOBP10, pH 7.4, 298 K): 2,011.77 L·mol^−1; main acting force between ligand and DhelOBP10 (DhelOBP10 [4]): hydrophobic; attraction index to M. alternatus after silencing MaltOBP24 (M. alternatus adults; RNAi, compared with non-injected and dsGFP controls): significantly decreased; attraction to D. helophoroides after silencing DhelOBP10 (D. helophoroides adults): significantly decreased |
| – | – | – | – | – | – | – | – | – | – | – | – | – | – | C=CC(=C)CC/C=C(\C)CCC=C(C)C [(E)-β-farnesene] | – | – | – | affinity with SaveOBP3 (SaveOBP3): high affinity; affinity with EbalOBP3 (EbalOBP3): high affinity |
| – | – | – | – | – | – | – | – | – | – | – | – | – | – | (+)-α-pinene | dynamic quenching | – | – | – |
| – | – | – | – | – | – | – | – | – | – | – | – | – | dynamic quenching | CC1=CC[C@@H]2[C@@H]3[C@H]1[C@@]2(C)CCCC3(C)C [(+)-α-longipinene] | – | – | – | – |
| – | – | – | – | 0.01114 kcal/mol | 6.287e+11 | 6,287 ± 91.45 L·mol^−1 | 0.9715 ± 0.0292 | −20,458.37 J·mol^−1 | 4.016e+11 | 4,016 ± 108.1 L·mol^−1 | 0.9324 ± 0.0422 | −18,738.30 J·mol^−1 | static quenching | C=C(C)[C@H]1CC=C(C)CC1 [R-(+)-limonene] | dynamic quenching | did not affect their behavior | significant preference | ligand-binding affinity with DhelOBP10 (class) (DhelOBP10 [2]; fluorescence binding combined with quenching): high (high if the Ki values <20 μM); Ka (apparent association constant) (DhelOBP10 [4]; DhelOBP10, pH 7.4, 289 K): 4,986.95 L·mol^−1; ΔH (enthalpy change) (DhelOBP10 [4]): −6,986.94 J·mol^−1; Ka (apparent association constant) (DhelOBP10 [4]; DhelOBP10, pH 7.4, 298 K): 1,925.95 L·mol^−1; attraction to D. helophoroides after silencing DhelOBP10 (D. helophoroides adults): not altered |
| – | – | – | – | 0.008678 kcal/mol | 5.736e+11 | 5,736 ± 153.1 L·mol^−1 | 1.0321 ± 0.0670 | −21,851.44 J·mol^−1 | 2.139e+11 | 2,139 ± 58.09 L·mol^−1 | 0.9823 ± 0.1034 | −18,944.55 J·mol^−1 | static quenching | CC1=CCC(=C(C)C)CC1 [α-terpinolene] | static quenching | did not affect their behavior | did not show preference | Ka (apparent association constant) (MaltOBP24 [3]; MaltOBP24, pH 7.4, 289 K): 5,449,703.40 L·mol^−1; Kq (bimolecular quenching constant) (MaltOBP24 [3]; MaltOBP24, pH 7.4, 289 K): 2.5179e+12 M⁻¹ s⁻¹; Ksv (quenching constant) (MaltOBP24 [3]; MaltOBP24, pH 7.4, 289 K): 25,179 ± 659.6 L·mol^−1; Ka (apparent association constant) (MaltOBP24 [3]; MaltOBP24, pH 7.4, 298 K): 2,525,092.74 L·mol^−1; Kq (bimolecular quenching constant) (MaltOBP24 [3]; MaltOBP24, pH 7.4, 298 K): 2.0347e+12 M⁻¹ s⁻¹; Ksv (quenching constant) (MaltOBP24 [3]; MaltOBP24, pH 7.4, 298 K): 20,347 ± 501.6 L·mol^−1; Ka (apparent association constant) (DhelOBP10 [4]; DhelOBP10, pH 7.4, 289 K): 8,904.93 L·mol^−1; ΔH (enthalpy change) (DhelOBP10 [4]): −11,356.86 J·mol^−1; Ka (apparent association constant) (DhelOBP10 [4]; DhelOBP10, pH 7.4, 298 K): 2,093.14 L·mol^−1; main acting force between ligand and DhelOBP10 (DhelOBP10 [4]): electrostatic force |
| > 50 | > 50 | 9.09 ± 1.7 | 33.8 ± 1.04 | – | – | – | – | – | – | – | – | – | – | CC12CCC(CC1=O)C2(C)C (centres unmarked) [camphor] | – | – | – | – |
| > 50 | 22.1 ± 3.21 | 8.29 ± 1.99 | 24.5 ± 2.44 | – | – | – | – | – | – | – | – | – | – | C=C1C2CCC(C2)C1(C)C (centres unmarked) [camphene] | – | – | – | – |
| 38.5 ± 3.44 | 24.2 ± 1.94 | 3.65 ± 0.34 | 15.7 ± 1.26 | – | – | – | – | – | – | – | – | – | – | C=C1CC[C@H]2O[C@]2(C)CC[C@@H]2[C@@H]1CC2(C)C [(−)-caryophyllene oxide] | – | – | – | – |
| 22.4 ± 2.29 | 24.3 ± 3.95 | 3.93 ± 0.71 | 28.7 ± 1.12 | – | – | – | – | – | – | – | – | – | – | C=CC(=C)CCC=C(C)C [myrcene] | – | – | – | – |
